For orientation: IC50 means the concentration at which inhibition is half-maximal.

Data set [1] relates to MDA-MB-231. As to the kind of experiment: Induction of ROS generation in human MDA-MB-231 cells at 2.5 to 40 uM incubated for 24 hrs by bioluminescence assay. As to conditions: dose 2.5-40 µM. The format is functional, cell-based. The method, boiled down:
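MDA-MB-231 cells stably carrying the lentiviral OxiLuc oxidative-stress reporter, sorted by FACS for mStrawberry. Plated at 5x10³ cells/well the day before, then given escalating doses for 24 h. Bioluminescence imaged on an IVIS Spectrum, and per-well photon flux quantified as photons/s/sr/cm².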

Data set [2] relates to MDA-MB-231. Kind of data set: Antiproliferative activity against human MDA-MB-231 cells. The format is functional, cell-based. The method, boiled down:
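MDA-MB-231 cells grown in RPMI-1640 with 10% FBS at 37°C, 5% CO2. Seeded at 2000 cells/well, then exposed to graded compound concentrations, medium renewed every 2–3 days. On day 5, viability read by CyQUANT fluorescence (cellular DNA content).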

In data set [3] the test system is MDA-MB-231. As to the kind of experiment: Effect on metabolism in human MDA-MB-231 cells assessed as reduction in intracellular aspartate level at 5 uM incubated for 16 hrs by LC-MS based metabolomics analysis. It counts as functional, cell-based. In short, it runs like this:
(§1)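 MDA-MB-231 cells in RPMI-1640 plus 10% FBS, treated 16 h with DMSO vehicle or compound at 5 μM. Untargeted metabolic profiling followed, with normalized metabolite levels compared between treated and vehicle groups.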

Data set [4] in a line: Cytotoxicity against human MCF-10A cells. It counts as toxicity, cell-based.
Data set [5] in a line: Cytotoxicity against vincristine-resistant human VJ-300 cells. It counts as functional, cell-based.
The nature of data set [6]: Effect on metabolism in human MDA-MB-231 cells assessed as reduction in N-acetylaspartate level at 5 uM incubated for 16 hrs by LC-MS based metabolomics analysis. It counts as functional. Further details: scale not given: the % may be the effect or the level left. In short, it runs like this:
as §1

Data set [7] in a line: Effect on metabolism in human MDA-MB-231 cells assessed as reduction in carbamoyl aspartate level at 5 uM incubated for 16 hrs by LC-MS based metabolomics analysis. The format is functional. Further details: scale not given: the % may be the effect or the level left. In short, it runs like this: as §1
A further data set deals with T47D. Kind of data set: Cytotoxicity against human T47D cells. It counts as functional, cell-based.
Data set [8] is described as follows: Effect on metabolism in human MDA-MB-231 cells assessed as reduction in argininosuccinic-acid level at 5 uM incubated for 16 hrs by LC-MS based metabolomics analysis. The format is functional. More on the design: scale not given: the % may be the effect or the level left. In short, it runs like this:
as §1

The subject of data set [9] is MDA-MB-231. Kind of data set: Effect on metabolism in human MDA-MB-231 cells assessed as change in intracellular metabolite abundances at 5 uM incubated for 16 hrs by LC-MS based metabolomics analysis. The format is functional, cell-based. In short, it runs like this:
as §1

Data set [10] can be described thus: Inhibition of pyrimidine biosynthesis in human MDA-MB-231 cells assessed as fold increase in cytidine levels at 5 uM incubated for 16 hrs by LC-MS based metabolomics analysis. It counts as functional. In short, it runs like this:
as §1

For another data set, the system named is MCF7. Kind of data set: Cytotoxicity against human MCF7 cells. It counts as functional, cell-based.

The source made the active and inactive calls. No cut-off for these calls is given here.

For the compound `CC[C@]12C=CCN3CC[C@]4(C(=C(C(=O)OC)C1)Nc1cc(OC)c(OS(=O)(=O)F)cc14)[C@@H]32`, the result with MDA-MB-231 [1] and in the data set on MDA-MB-231 [3] was inactive. Moreover, 3720 nM corresponded to half-maximal inhibition with MDA-MB-231 [2] (IC50).

For the compound `CC[C@]12C=CCN3CC[C@@]4(C5=CC(=O)C(OC)=CC5=NC4=C(C(=O)OC)C1)[C@@H]32`, the result in the data set on MDA-MB-231 [1] was inactive. In addition, in the data set with MDA-MB-231 [2], the IC50 turned out to be 1960 nM.

`CC[C@]12C=CCN3CC[C@]4(C(=C(C(=O)OC)C1)Nc1ccc(OS(=O)(=O)F)cc14)[C@@H]32`: the outcome with MDA-MB-231 [1] was inactive. In the data set with MDA-MB-231 [2], this compound gave an IC50 of 6170 nM.

`CC[C@]12C=CCN3CC[C@]4(C(=C(C(=O)OC)C1)Nc1cc(OC)c(OC(C)=O)cc14)[C@@H]32` [JERANTININE A ACETATE]: the values for the IC50 (in data set [4]; in data set [5]; with MDA-MB-231 [2]) were 18800 nM, 830 nM and 2600 nM, respectively.

For the compound `CC[C@]12C=CCN3CC[C@]4(C(=C(C(=O)OC)C1)Nc1cc(OC)c(O)cc14)[C@@H]32` [JERANTININE A], the IC50 in data set [4] amounted to 960 nM; in the data set on T47D, 720 nM; in the data set on MDA-MB-231 [2], 1920 nM; in the data set with MCF7 it was 720 nM. Also, the Activity in [6], in data set [7] and in data set [8] was 90% each time. The result in the data set on MDA-MB-231 [1], in the data set with MDA-MB-231 [3] and in the data set with MDA-MB-231 [9] was Active. In addition, the “fold change (FC)” value in [10] worked out at 10.

As to `CC[C@]12C=CCN3CC[C@]4(C(=C(C(=O)OC)C1)Nc1ccc(O)cc14)[C@@H]32` [MELODININE P], in the data set with MDA-MB-231 [1], the result was Active. Further, the IC50 with MDA-MB-231 [2] came out at 1060 nM.

For `CC[C@]12C=CCN3CC[C@]4(C(=C(C(=O)OC)C1)Nc1ccccc14)[C@@H]32` [TABERSONINE], the outcome in the data set with MDA-MB-231 [1] was inactive. Inhibition in the data set with MDA-MB-231 [2] was half-maximal at 5590 nM (IC50).

The record behind these values is ChEMBL document CHEMBL5252672, “Inhibition of mitochondrial metabolism by (-)-jerantinine A: synthesis and biological studies in triple-negative breast cancer cells” (RSC Med Chem, 2023).
